The record followed here is ChEMBL document CHEMBL1212889, “Novel antifungal agents: triazolopyridines as inhibitors of beta-1,6-glucan synthesis” (Bioorg Med Chem, 2010).

≈ marks a conversion by molar mass, not a printed value.

Test system in the first series: not listed separately
The experiment in a line: Solubility of the compound at pH 6.8. In kind it is physicochemical. Particulars: buffer. The essentials:
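Water solubility measured at pH 6.8.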
In the case of `CCCCc1c(C)c(C#N)c2nc(C(C)(C)C)nn2c1N1CC[C@H](N(C)C)C1`, the solubility – broadly, the dissolved amount per volume that the medium holds – came out at 146 µg/mL (≈ 382 µM).
For the molecule `Cc1c(-c2ccccc2)c(N2CC[C@H](N(C)C)C2)n2c(nc3ccccc32)c1C#N`, the solubility turned out to be 5.3 µg/mL (≈ 13.4 µM).
In turn, `OC(Cn1cncn1)(Cn1cncn1)c1ccc(F)cc1F` [FLUCONAZOLE] had a solubility above 2000 µg/mL.
`CCCCc1nc2c(C#N)c(C)c(-c3ccccc3)c(N3CC[C@H](N(C)C)C3)n2n1` gave a solubility of 33 µg/mL (≈ 82 µM).
The molecule `CCN(CC)CCNc1c(-c2ccccc2)c(C)c(C#N)c2nc(C(C)(C)C)nn12` had a solubility of 2 µg/mL (≈ 4.94 µM).
In the case of `CCCCc1c(C)c(C#N)c2nc3ccccc3n2c1N1CC[C@H](N(C)C)C1`, the solubility is 26 µg/mL (≈ 69.2 µM).
Molecule `Cc1nc2c(C#N)c(C)c(-c3ccccc3)c(N3CC[C@H](N(C)C)C3)n2n1` showed a solubility of 376 µg/mL (≈ 1040 µM). Compared with the last molecule, the solubility is about 14-fold higher.

A further series has as its system Candida albicans. The experiment in a line: Antimicrobial activity against Candida albicans ATCC 24433 by microdilution assay. It is filed as functional.
Settings: not given
In short, it runs like this: (§1)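 CLSI broth microdilution, modified to incubate at 30 °C. MIC-0 is the lowest drug concentration giving an optically clear well. Table footnote: the endpoint was the lowest concentration producing a prominent reduction in turbidity. Drug range 0.004 to 128 µg/mL.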
In general terms: In broth dilution the organism is exposed to a series of concentrations in liquid medium.
`CCCCc1c(C)c(C#N)c2nc(C(C)(C)C)nn2c1N1CC[C@H](N(C)C)C1`: the MIC (as a rule, the smallest concentration in the dilution series that meets the test's criterion for growth inhibition) was above 128 µg/mL.
The molecule `Cc1c(-c2ccccc2)c(N2CC[C@H](N(C)C)C2)n2c(nc3ccccc32)c1C#N` registered an MIC above 128 µg/mL.
In the case of `OC(Cn1cncn1)(Cn1cncn1)c1ccc(F)cc1F` [FLUCONAZOLE], the MIC is 0.25 µg/mL (≈ 0.816 µM).
For `CCCCc1nc2c(C#N)c(C)c(-c3ccccc3)c(N3CC[C@H](N(C)C)C3)n2n1`, the minimal inhibitory concentration (MIC) was above 128 µg/mL.
`CCN(CC)CCNc1c(-c2ccccc2)c(C)c(C#N)c2nc(C(C)(C)C)nn12` registered an MIC above 128 µg/mL.
The molecule `CCCCc1c(C)c(C#N)c2nc3ccccc3n2c1N1CC[C@H](N(C)C)C1` had a minimum inhibitory concentration (MIC) above 128 µg/mL.
`Cc1c(-c2ccccc2)c(N2CC[C@H](N(C)C)C2)n2nc(-c3ccccc3)nc2c1C#N` yielded an MIC above 128 µg/mL.
Still for that read-out and setting: then `Cc1nc2c(C#N)c(C)c(-c3ccccc3)c(N3CC[C@H](N(C)C)C3)n2n1`, with above 128 µg/mL.

Test system in another series: not listed separately
Kind of series: Octanol-phosphate buffered saline partition coefficient, log D of the compound at pH 6.8.
Settings: not given
In kind it is physicochemical. In short, it runs like this: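 Shake partition between 1-octanol and phosphate-buffered saline at pH 6.8. Layers were separated by centrifugation at 3000 rpm for 10 min, and each layer was assayed by LC/MS on a C18 column with an ammonium acetate (pH 4.5)/acetic acid–acetonitrile gradient. Log D was computed from the partition coefficient.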
For the molecule `CCCCc1c(C)c(C#N)c2nc(C(C)(C)C)nn2c1N1CC[C@H](N(C)C)C1`, the pH-dependent lipophilicity (logD) (as a rule, the decadic logarithm of the distribution of all forms, ionised or not, between an organic phase and buffer at a given pH) was 3.2.
`Cc1c(-c2ccccc2)c(N2CC[C@H](N(C)C)C2)n2c(nc3ccccc32)c1C#N` displayed a pH-dependent lipophilicity (logD) of 3.1.
Same read-out and setting: to `CCCCc1nc2c(C#N)c(C)c(-c3ccccc3)c(N3CC[C@H](N(C)C)C3)n2n1` belongs 3.2.
`CCN(CC)CCNc1c(-c2ccccc2)c(C)c(C#N)c2nc(C(C)(C)C)nn12` registered a log distribution coefficient (logD) of 3.3.
`CCCCc1c(C)c(C#N)c2nc3ccccc3n2c1N1CC[C@H](N(C)C)C1` showed a pH-dependent lipophilicity (logD) of 3.2.
Molecule `Cc1nc2c(C#N)c(C)c(-c3ccccc3)c(N3CC[C@H](N(C)C)C3)n2n1` came in with a logD of 1.7.

The test system of a further series is Nakaseomyces glabratus. Kind of series: Antimicrobial activity against Candida glabrata IFO 0622 by microdilution assay. In kind it is functional.
Settings: not given
In short, it runs like this:
as §1
`CCCCc1c(C)c(C#N)c2nc(C(C)(C)C)nn2c1N1CC[C@H](N(C)C)C1` registered an MIC of 32 µg/mL (≈ 83.6 µM).
Regarding `Cc1c(-c2ccccc2)c(N2CC[C@H](N(C)C)C2)n2c(nc3ccccc32)c1C#N`, the minimum inhibitory concentration (MIC) was at most 0.125 µg/mL.
Regarding `OC(Cn1cncn1)(Cn1cncn1)c1ccc(F)cc1F` [FLUCONAZOLE], it took 2 µg/mL (≈ 6.53 µM) to inhibit growth (MIC).
Same read-out and setting: to `CCCCc1nc2c(C#N)c(C)c(-c3ccccc3)c(N3CC[C@H](N(C)C)C3)n2n1` belongs 1 µg/mL (≈ 2.48 µM); to `CCN(CC)CCNc1c(-c2ccccc2)c(C)c(C#N)c2nc(C(C)(C)C)nn12`, 0.5 µg/mL (≈ 1.24 µM).
In the case of `CCCCc1c(C)c(C#N)c2nc3ccccc3n2c1N1CC[C@H](N(C)C)C1`, the minimal inhibitory concentration (MIC) was at most 0.125 µg/mL.
As for `Cc1c(-c2ccccc2)c(N2CC[C@H](N(C)C)C2)n2nc(-c3ccccc3)nc2c1C#N`, the MIC was above 128 µg/mL.
Molecule `Cc1nc2c(C#N)c(C)c(-c3ccccc3)c(N3CC[C@H](N(C)C)C3)n2n1` showed an MIC of 2 µg/mL (≈ 5.55 µM).

A further series concerns Pichia kudriavzevii. Kind of series: Antimicrobial activity against Candida krusei TIMM 0269 by microdilution assay.
Settings: not given
In kind it is functional. In short, it runs like this: as §1
Consider `CCCCc1c(C)c(C#N)c2nc(C(C)(C)C)nn2c1N1CC[C@H](N(C)C)C1`, for which the minimum inhibitory concentration (MIC) was above 128 µg/mL.
As to `Cc1c(-c2ccccc2)c(N2CC[C@H](N(C)C)C2)n2c(nc3ccccc32)c1C#N`, the minimal inhibitory concentration (MIC) was at most 0.125 µg/mL.
As for `OC(Cn1cncn1)(Cn1cncn1)c1ccc(F)cc1F` [FLUCONAZOLE], the MIC was 16 µg/mL (≈ 52.2 µM).
In turn, `CCCCc1nc2c(C#N)c(C)c(-c3ccccc3)c(N3CC[C@H](N(C)C)C3)n2n1` had a minimum inhibitory concentration (MIC) above 64 µg/mL.
In turn, `CCN(CC)CCNc1c(-c2ccccc2)c(C)c(C#N)c2nc(C(C)(C)C)nn12` registered an MIC above 128 µg/mL.
Still for that read-out and setting: to `CCCCc1c(C)c(C#N)c2nc3ccccc3n2c1N1CC[C@H](N(C)C)C1` belongs 0.5 µg/mL (≈ 1.33 µM); to `Cc1c(-c2ccccc2)c(N2CC[C@H](N(C)C)C2)n2nc(-c3ccccc3)nc2c1C#N`, above 128 µg/mL; to `Cc1nc2c(C#N)c(C)c(-c3ccccc3)c(N3CC[C@H](N(C)C)C3)n2n1`, above 128 µg/mL.

Another series deals with Saccharomyces cerevisiae. Kind of series: Antimicrobial activity against Saccharomyces cerevisiae AY14 by microdilution assay. It is filed as functional.
Settings: not given
In short, it runs like this:
as §1
In turn, `CCCCc1c(C)c(C#N)c2nc(C(C)(C)C)nn2c1N1CC[C@H](N(C)C)C1` showed a minimum inhibitory concentration (MIC) of 64 µg/mL (≈ 167 µM).
The same measure, in the same setting: then `Cc1c(-c2ccccc2)c(N2CC[C@H](N(C)C)C2)n2c(nc3ccccc32)c1C#N`, with at most 0.125 µg/mL; and `OC(Cn1cncn1)(Cn1cncn1)c1ccc(F)cc1F` [FLUCONAZOLE], with 4 µg/mL (≈ 13.1 µM).
`CCCCc1nc2c(C#N)c(C)c(-c3ccccc3)c(N3CC[C@H](N(C)C)C3)n2n1` yielded an MIC of 2 µg/mL (≈ 4.97 µM). Against the preceding molecule, the MIC is about 2-fold lower.
In the case of `CCN(CC)CCNc1c(-c2ccccc2)c(C)c(C#N)c2nc(C(C)(C)C)nn12`, 0.5 µg/mL (≈ 1.24 µM) was the least that counted as inhibitory (MIC). This MIC is about 4-fold lower than that of the molecule before.
In the case of `CCCCc1c(C)c(C#N)c2nc3ccccc3n2c1N1CC[C@H](N(C)C)C1`, inhibition of growth (MIC) required 0.25 µg/mL (≈ 0.666 µM).
Molecule `Cc1c(-c2ccccc2)c(N2CC[C@H](N(C)C)C2)n2nc(-c3ccccc3)nc2c1C#N` returned an MIC above 128 µg/mL.
The same measure, in the same setting: to `Cc1nc2c(C#N)c(C)c(-c3ccccc3)c(N3CC[C@H](N(C)C)C3)n2n1` belongs 8 µg/mL (≈ 22.2 µM).

Another series deals with Candida tropicalis. Kind of series: Antimicrobial activity against Candida tropicalis TIMM 0313 by microdilution assay. It is filed as functional.
Settings: not given
In short, it runs like this:
as §1
`CCCCc1c(C)c(C#N)c2nc(C(C)(C)C)nn2c1N1CC[C@H](N(C)C)C1`: the MIC is above 128 µg/mL.
Turning to `Cc1c(-c2ccccc2)c(N2CC[C@H](N(C)C)C2)n2c(nc3ccccc32)c1C#N`, 0.5 µg/mL (≈ 1.26 µM) was the least that counted as inhibitory (MIC).
Molecule `OC(Cn1cncn1)(Cn1cncn1)c1ccc(F)cc1F` [FLUCONAZOLE] gave a minimal inhibitory concentration (MIC) of 0.25 µg/mL (≈ 0.816 µM).
Same read-out and setting: to `CCCCc1nc2c(C#N)c(C)c(-c3ccccc3)c(N3CC[C@H](N(C)C)C3)n2n1` belongs above 64 µg/mL.
For `CCN(CC)CCNc1c(-c2ccccc2)c(C)c(C#N)c2nc(C(C)(C)C)nn12`, the minimal inhibitory concentration (MIC) was above 128 µg/mL.
`CCCCc1c(C)c(C#N)c2nc3ccccc3n2c1N1CC[C@H](N(C)C)C1` returned an MIC of 0.5 µg/mL (≈ 1.33 µM).
Molecule `Cc1c(-c2ccccc2)c(N2CC[C@H](N(C)C)C2)n2nc(-c3ccccc3)nc2c1C#N` showed a minimal inhibitory concentration (MIC) above 128 µg/mL.
The same measure, in the same setting: to `Cc1nc2c(C#N)c(C)c(-c3ccccc3)c(N3CC[C@H](N(C)C)C3)n2n1` belongs above 128 µg/mL.

Another series concerns Liver microsomes. Kind of series: Metabolic stability in human liver microsomes. In kind it is ADME, Microsome.
Settings: not given
In short, it runs like this: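 Compound at 1 µM final with human liver microsomes (0.5 mg/mL protein) in sodium phosphate buffer pH 7.4, preincubated 20 min at 37 °C. NADPH started the reaction, and MeOH stopped it after 30 min. Samples were centrifuged at 4 °C, and parent loss was measured by LC/MS/MS.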
For orientation: Liver microsomes are a subcellular fraction often used to study metabolism.
With `CCCCc1c(C)c(C#N)c2nc(C(C)(C)C)nn2c1N1CC[C@H](N(C)C)C1`, the Stability came to 11%.
Same read-out and setting: then `Cc1c(-c2ccccc2)c(N2CC[C@H](N(C)C)C2)n2c(nc3ccccc32)c1C#N`, with 29%; and `OC(Cn1cncn1)(Cn1cncn1)c1ccc(F)cc1F` [FLUCONAZOLE], with 96%.
The same measure, in the same setting: to `CCCCc1nc2c(C#N)c(C)c(-c3ccccc3)c(N3CC[C@H](N(C)C)C3)n2n1` belongs 5%; to `CCN(CC)CCNc1c(-c2ccccc2)c(C)c(C#N)c2nc(C(C)(C)C)nn12`, 10%; to `CCCCc1c(C)c(C#N)c2nc3ccccc3n2c1N1CC[C@H](N(C)C)C1`, 57%.
As for `Cc1nc2c(C#N)c(C)c(-c3ccccc3)c(N3CC[C@H](N(C)C)C3)n2n1`, the Stability stood at 84%.
